# Source: publication PMC5299031 (Structure (London, England : 1993), 2017)
# Ends that are not written are not given here. * marks the point of attachment. FITC = O=C1OC2(c3ccc(O)cc3Oc3cc(O)ccc32)c2ccc(NC(=S)*)cc21
# B1: purified STK40 KHD+20 (22-359) (domain or fragment, human, UniProt Q8N2I9 22-359, looked up)
# chain: SGISGNNAKRAGPFILGPRLGNSPVPSIVQCLARKDGTDDFYQLKILTLEERGDQGIESQEERQGKMLLHTEYSLLSLLHTQDGVVHHHGLFQDRTCEIVEDTESSRMVKKMKKRICLVLDCLCAHDFSDKTADLINLQHYVIKEKRLSERETVVIFYDVVRVVEALHQKNIVHRDLKLGNMVLNKRTHRITITNFCLGKHLVSEGDLLKDQRGSPAYISPDVLSGRPYRGKPSDMWALGVVLFTMLYGQFPFYDSIPQELFRKIKAAEYTIPEDGRVSENTVCLIRKLLVLDPQQRLAAADVLEALSAIIASWQSLSSLSGPLQVVPDIDDQMSNAD
# B2: KHD containing a C-terminal extension of 20 amino acids: KHD containing a C-terminal extension of 20 amino acids encompassing the COP1-binding peptide (protein)
# chain: B1 chain
# modifications: left off: His tag, N-terminal, cleaved
# B3: Full-length STK40: N-terminal Flag-tagged full-length STK40 (FLAG, HA tags in HeLa tandem IP) (protein)
# chain: MKRRASDRGAGETSARAKALGSGISGNNAKRAGPFILGPRLGNSPVPSIVQCLARKDGTDDFYQLKILTLEERGDQGIESQEERQGKMLLHTEYSLLSLLHTQDGVVHHHGLFQDRTCEIVEDTESSRMVKKMKKRICLVLDCLCAHDFSDKTADLINLQHYVIKEKRLSERETVVIFYDVVRVVEALHQKNIVHRDLKLGNMVLNKRTHRITITNFCLGKHLVSEGDLLKDQRGSPAYISPDVLSGRPYRGKPSDMWALGVVLFTMLYGQFPFYDSIPQELFRKIKAAEYTIPEDGRVSENTVCLIRKLLVLDPQQRLAAADVLEALSAIIASWQSLSSLSGPLQVVPDIDDQMSNADSSQEAKVTEECSQYEFENYMRQQLLLAEEKSSIHDARSWVPKRQFGSAPPVRRLGHDAQPMTSLDTAILAQRYLRK
# modifications: left off: Flag, N-terminal, kept
# B4: KHD: construct of STK40 containing only the central kinase homology domain (KHD) (protein)
# chain: SGISGNNAKRAGPFILGPRLGNSPVPSIVQCLARKDGTDDFYQLKILTLEERGDQGIESQEERQGKMLLHTEYSLLSLLHTQDGVVHHHGLFQDRTCEIVEDTESSRMVKKMKKRICLVLDCLCAHDFSDKTADLINLQHYVIKEKRLSERETVVIFYDVVRVVEALHQKNIVHRDLKLGNMVLNKRTHRITITNFCLGKHLVSEGDLLKDQRGSPAYISPDVLSGRPYRGKPSDMWALGVVLFTMLYGQFPFYDSIPQELFRKIKAAEYTIPEDGRVSENTVCLIRKLLVLDPQQRLAAADVLEALSAIIASWQSLS
# modifications: left off: His tag, N-terminal, cleaved
# Experiments:
# [1] = system: COP1 WD40 domain; test: Flag-immunoprecipitation; type: cell-based, human; conditions: 293T cells; anti-Flag IP, western blot anti-COP1; Figure 1C lanes 6–8
# [2] = system: STK40 kinase-homology domain (aa 22–339); test: Thermal shift assay; type: binding, human; conditions: summary statement (Highlights)
# [3] = system: partially purified full-length STK40; conditions: single ATP concentration (0.2mM); ref Murphy et al., 2014; cited from earlier work
# [4] = target: T1, purified human COP1 WD40 β propeller (386-731) (human, UniProt Q8NHY2 386-731); test: fluorescence polarisation
# [5] = target: T1, purified human COP1 WD40 β propeller …; test: fluorescence polarisation; remark: listed apart in the source
# [6] = target: COP1 WD40 domain (386–731); type: binding, human; conditions: same competition assay; 25 nM FITC-peptide, 1500 nM COP1 WD40 (386–731)
# [7] = system: endogenous COP1; test: Flag-immunoprecipitation in 293T cells: endogenous COP1; type: cell-based, human; conditions: anti-Flag IP, western blot anti-COP1, Figure 1C, black arrow
# Procedure, shortened: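 Human 293T cells grown in standard medium were transiently transfected with Flag-tagged STK40 constructs in pcDNA3.0 plus COP1 in pTriEx1.1. Lysates and eluates were run on 4–20% gradient gels and immunoblotted for Flag and COP1.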
# T1 sequence (Q8NHY2 386-731): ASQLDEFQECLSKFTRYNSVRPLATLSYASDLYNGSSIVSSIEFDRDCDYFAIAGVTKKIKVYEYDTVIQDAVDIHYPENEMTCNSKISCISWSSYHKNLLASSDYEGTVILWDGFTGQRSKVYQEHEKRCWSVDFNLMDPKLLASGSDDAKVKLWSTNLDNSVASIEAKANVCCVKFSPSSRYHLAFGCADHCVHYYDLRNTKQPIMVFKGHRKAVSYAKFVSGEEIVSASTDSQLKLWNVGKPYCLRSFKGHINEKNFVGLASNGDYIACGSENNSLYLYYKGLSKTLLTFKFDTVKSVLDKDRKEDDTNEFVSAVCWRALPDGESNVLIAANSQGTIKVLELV
molecule,measurement,setting,value
SSLSGPLQVVPDI [12 residue peptide fused to GFP],association with / recovery of COP1 WD40 domain,[1],"recovers the COP1 WD40 domain, but less efficiently than full-length STK40"
Nc1ncnc2c1ncn2[C@@H]1O[C@H](COP(=O)(O)OP(=O)(O)OP(=O)(O)O)[C@@H](O)[C@H]1O [ATP],ATP binding by STK40 kinase homology domain,[2],does not bind ATP
same,ATP binding by full-length STK40,[3],no ATP binding
{FITC}-SSLSGPLQVVPD [STK40 peptide FITC-SSLSGPLQVVPD],Kd,[4],3100 ± 600 nM
B1,Ki,[5],1200 ± 100 nM
B2,apparent Ki relative to isolated STK40 peptide (in words),[6],lower apparent Ki than the isolated peptide
B3,immunoprecipitation with endogenous COP1,[7],immunoprecipitates with endogenous COP1
B4,association with / recovery of COP1 WD40 domain,[1],unable to recover detectable quantities of the COP1 WD40 domain
